Converted amounts (≈) assume the structure as drawn.
Tests used:
Type in all cases: functional
[1] = system: Acinetobacter baumannii; test: Antimicrobial activity against Acinetobacter baumannii isolate 12 at pH 5.8
Method in brief: (§1)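 MIC by agar dilution on Mueller-Hinton agar acidified to pH 5.8 with HCl before antibiotic-containing plates were poured. Agar pH was rechecked once the agar had solidified. Isolates had characterized gyrA/parC genes. Plates for both drugs were made the same day from fresh media, and MICs were read in parallel with the standard-pH set.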

[2] = system: Acinetobacter baumannii; test: Antimicrobial activity against Acinetobacter baumannii isolate 45 harboring GyrA Ser83-Leu and ParC Ser80-Leu mutation at pH 5.8
Method in brief: (§2)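 Agar dilution MIC on Mueller-Hinton agar. For the acidic condition, HCl was added to bring the agar to pH 5.8 before pouring the antibiotic plates, and the pH was checked after the agar set. The standard condition was pH 7.2. Both drugs' plates were made the same day from fresh medium, and MICs were read at the same time.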

[3] = system: Acinetobacter baumannii; test: Antimicrobial activity against Acinetobacter baumannii isolate 47 harboring GyrA Ser83-Leu and ParC Ser80-Phe mutation at pH 7.2; method in brief: as §2
[4] = system: Acinetobacter baumannii; test: Antimicrobial activity against Acinetobacter baumannii isolate 33 harboring GyrA Ser83-Leu mutation at pH 7.2; method in brief: as §2
[5] = system: Acinetobacter baumannii; test: Antimicrobial activity against Acinetobacter baumannii isolate 44 harboring GyrA Ser83-Leu and ParC Glu84-Lys mutation at pH 5.8; method in brief: as §2
[6] = system: Acinetobacter baumannii; test: Antimicrobial activity against Acinetobacter baumannii isolate 23 harboring GyrA Glu87-Gly mutation at pH 7.2
Method in brief: (§3)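 MIC by agar dilution on Mueller-Hinton agar under standard conditions (pH 7.2), against isolates with characterized gyrA/parC genes. Agar pH was checked after solidifying. Plates for both drugs were prepared the same day from freshly made media, and MICs were determined simultaneously with the pH 5.8 set.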

[7] = system: Acinetobacter baumannii; test: Antimicrobial activity against adeB overexpressing Acinetobacter baumannii isolate 68 harboring GyrA Ser83-Leu and ParC Ser80-Leu mutation at pH 7.2
Method in brief: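 Agar dilution MIC on Mueller-Hinton agar under standard conditions (pH 7.2). Antibiotic-containing plates were made the same day from freshly prepared medium. Agar pH was checked after solidifying. Both fluoroquinolones were tested simultaneously against A. baumannii isolates with characterized gyrA/parC genes. MICs are in μg/ml.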

[8] = system: Acinetobacter baumannii; test: Antimicrobial activity against Acinetobacter baumannii isolate 8 at pH 5.8
Method in brief: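 Agar dilution MIC on Mueller-Hinton agar acidified to pH 5.8 with HCl before the antibiotic-containing plates were poured. Agar pH was checked after solidifying. Plates were made the same day from fresh medium. Both fluoroquinolones were tested simultaneously against A. baumannii isolates with characterized gyrA/parC genes. MICs are in μg/ml.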

[9] = system: Acinetobacter baumannii; test: Antimicrobial activity against Acinetobacter baumannii isolate 46 harboring GyrA Ser83-Leu and ParC Ser80-Leu mutation at pH 7.2; method in brief: as §2
[10] = system: Acinetobacter baumannii; test: Antimicrobial activity against Acinetobacter baumannii isolate 10 at pH 5.8; method in brief: as §1
[11] = system: Acinetobacter baumannii; test: Antimicrobial activity against Acinetobacter baumannii isolate 2 at pH 5.8; method in brief: as §1
[12] = system: Acinetobacter baumannii; test: Antimicrobial activity against Acinetobacter baumannii isolate 24 harboring GyrA Ser83-Leu mutation at pH 7.2; method in brief: as §3
[13] = system: Acinetobacter baumannii; test: Antimicrobial activity against Acinetobacter baumannii isolate 45 harboring GyrA Ser83-Leu and ParC Ser80-Leu mutation at pH 7.2; method in brief: as §2
[14] = system: Acinetobacter baumannii; test: Antimicrobial activity against Acinetobacter baumannii isolate 48 harboring GyrA Ser83-Leu and ParC Ser80-Leu mutation at pH 7.2; method in brief: as §2

Compound | MIC [1] | MIC [2] | MIC [3] | MIC [4] | MIC [5] | MIC [6] | MIC [7] | MIC [8] | MIC [9] | MIC [10] | MIC [11] | MIC [12] | MIC [13] | MIC [14]
N#Cc1c(N2C[C@@H]3NCCO[C@H]3C2)c(F)cc2c(=O)c(C(=O)O)cn(C3CC3)c12 [FINAFLOXACIN] | 0.12 mg/L (≈ 0.301 µM) | 2 mg/L (≈ 5.02 µM) | 32 mg/L (≈ 80.3 µM) | 16 mg/L (≈ 40.2 µM) | 4 mg/L (≈ 10 µM) | 8 mg/L (≈ 20.1 µM) | 64 mg/L (≈ 161 µM) | 0.12 mg/L (≈ 0.301 µM) | 16 mg/L (≈ 40.2 µM) | 0.12 mg/L (≈ 0.301 µM) | 0.12 mg/L (≈ 0.301 µM) | 16 mg/L (≈ 40.2 µM) | 16 mg/L (≈ 40.2 µM) | 16 mg/L (≈ 40.2 µM)
O=C(O)c1cn(C2CC2)c2cc(N3CCNCC3)c(F)cc2c1=O [CIPROFLOXACIN] | 2 mg/L (≈ 6.04 µM) | > 128 mg/L |  | 8 mg/L (≈ 24.1 µM) | > 128 mg/L | 4 mg/L (≈ 12.1 µM) |  | 2 mg/L (≈ 6.04 µM) |  | 2 mg/L (≈ 6.04 µM) | 2 mg/L (≈ 6.04 µM) | 4 mg/L (≈ 12.1 µM) |  | 128 mg/L (≈ 386 µM)
